Data published in ChEMBL document CHEMBL1150864, “Antimalarial compounds from Rhaphidophora decursiva” (J Nat Prod, 2001).
≈ marks a conversion by molar mass, not a printed value.

How the values were obtained:
[1] = Cytotoxicity against human KB cells after 72 hrs; format: cell-based; conditions: read-out: ED50
Plasmodium falciparum [2] = experiment: Antiplasmodial activity against chloroquine-resistant Plasmodium falciparum W2 by [3H]hypoxanthine uptake; format: functional, organism-based
Summary of the method: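 P. falciparum W2 grown in type A+ human erythrocytes in RPMI-1640 with NaHCO3, HEPES, hypoxanthine and 10% Albumax II, 5% O2/5% CO2/90% N2, 37 °C. Samples from 4 mg/mL stock tested in triplicate at 0.5-1% parasitemia, 1% hematocrit. After 24 h, 0.5 μCi [3H]hypoxanthine added for 18 h more; IC50 by nonlinear regression, zero-drug controls as 100%.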

[3] = Selectivity index, ratio of ED50 for human KB cells to IC50 for chloroquine-sensitive Plasmodium falciparum D6; format: functional
[4] = Selectivity index, ratio of ED50 for human KB cells to IC50 for chloroquine-resistant Plasmodium falciparum W2; format: functional
Plasmodium falciparum [5] = experiment: Antiplasmodial activity against chloroquine-sensitive Plasmodium falciparum D6 by [3H]hypoxanthine uptake; format: functional, organism-based
Summary of the method: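 P. falciparum D6 kept in type A+ human erythrocytes (RPMI-1640, NaHCO3, HEPES, hypoxanthine, 10% Albumax II) under 5% O2/5% CO2/90% N2 at 37 °C. Plated at 0.5-1% parasitemia, 1% hematocrit with serial dilutions from 4 mg/mL stock, triplicate; 24 h, then 0.5 μCi [3H]hypoxanthine for 18 h more. Scintillation counting; IC50 by nonlinear regression versus zero-drug controls.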

Row | IC50 (Plasmodium falciparum [5]; D6, 42 h) [µg/mL] | Structure (SMILES) | CC50 at 72 h [1] [µg/mL] | IC50 (Plasmodium falciparum [2]) [µg/mL] | Selectivity Index [3] | Selectivity Index [4] | IC50 (Plasmodium falciparum [5]; D6) [µg/mL]
1 | – | COc1cc(O)cc2c1C(=O)OOC(C)CCCCC/C=C/2 (stereo unspecified) [RHAPHIDECURPEROXIN] | 4 (≈ 13.1 µM) | 0.42 (≈ 1.37 µM) | 0.7 | 1 | 0.54 (≈ 1.76 µM)
2 | > 10 | COc1cc([C@@H]2OC[C@@H]3[C@H]2CO[C@H]3c2cc(OC)c(O)c(OC)c2)cc(OC)c1O | – | – | – | – | –
3 | – | COc1cc([C@H]2O[C@@H](c3cc(OC)c(OC)c(OC)c3)[C@H](C)[C@H]2C)cc(OC)c1OC [EPIGRANDISIN] | 16 (≈ 37 µM) | 3.34 (≈ 7.72 µM) | <2 | 4 | > 10
4 | > 10 | CCCCNC(=O)c1ccccc1 | – | – | – | – | –
5 | > 10 | CC(=O)/C=C/[C@@]1(O)C(C)=CC(=O)CC1(C)C | – | – | – | – | –
6 | – | C=C[C@H]1CN2CC[C@H]1C[C@H]2[C@H](O)c1ccnc2ccc(OC)cc12 [QUININE] | > 20 | 0.041 (≈ 0.126 µM) | >2000 | >490 | 0.009 (≈ 0.0277 µM)
7 | > 10 | COc1cc([C@H]2OC[C@@H]3C(=O)OC[C@@H]32)cc(OC)c1O | – | – | – | – | –
8 | – | COc1cc([C@@H]2O[C@@H](c3cc(OC)c(OC)c(OC)c3)[C@H](C)[C@H]2C)cc(OC)c1OC [GRANDISIN] | 14 (≈ 32.4 µM) | 1.48 (≈ 3.43 µM) | 7 | 8 | 1.51 (≈ 3.49 µM)
9 | – | C/C=C/c1cc(OC)c(O[C@H](C)[C@@H](O)c2cc(OC)c(OC)c(OC)c2)c(OC)c1 (relative stereo) [POLYSYPHORIN] | 2 (≈ 4.78 µM) | 0.368 (≈ 0.879 µM) | 5 | 6 | 0.404 (≈ 0.965 µM)
10 | > 10 | COc1cc([C@@H]2OC[C@H]3[C@@H]2CO[C@H]3c2ccc(O)c(OC)c2)ccc1O [(-)-PINORESINOL] | – | – | – | – | –
11 | > 10 | CCCCCC1(O)OC(=O)C(C)=C1C (stereo unspecified) | – | – | – | – | –
12 | > 10 | COc1cc([C@H]2OC[C@H]3[C@@H]2CO[C@@H]3c2cc(OC)c(O)c(OC)c2)ccc1O | – | – | – | – | –
13 | – | C=CCc1cc(OC)c(O[C@H](C)[C@@H](O)c2cc(OC)c(OC)c(OC)c2)c(OC)c1 [RHAPHIDECURSINOL B] | 10 (≈ 23.9 µM) | 4.68 (≈ 11.2 µM) | 1 | 2 | 5.37 (≈ 12.8 µM)
14 | – | C[C@@H]1CC[C@H]2[C@@H](C)C(=O)O[C@@H]3O[C@@]4(C)CC[C@@H]1[C@]32OO4 [ARTEMISININ] | > 20 | 0.002 (≈ 0.00708 µM) | >10000 | >10000 | –
